Measurements taken from PMC2232887 (The Journal of General Physiology, 2000).
Where “and” joins values, the source holds several entries; their conditions need not be identical. Identical values can stand only once. Like-named read-outs stand apart in the source and are kept apart here. One block for each molecule: values may come before it.

Experiments:
[1] = biological target: hybrid OLFα+RETβ channels (UniProt Q00195+Q28181); assay type: biochemical; details: for block of channels by L-cis diltiazem: 10 μM L-cis diltiazem
How it was run: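 Xenopus oocytes were co-injected with olfactory α and rod β subunit mRNAs. Inside-out patches were recorded at 21–24°C in standard patch solution (115 mM NaCl, 5 EGTA, 1 EDTA, 5 HEPES, pH 7.5), held at −75 mV. Rod β incorporation was checked by applying 10 μM l-cis diltiazem. Currents were normalised to Imax at 2 mM cGMP.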

[2] = system: heteromeric RETα+β channels; assay type: biochemical, bovine; details: 10 μM L-cis diltiazem, saturating (2 mM) cGMP
[3] = system: native rod CNG channels; test: Inside-out patch recording of native rod CNG channels from rod outer segments; assay type: biochemical, tiger salamanders (Ambystoma tigrinum); details: for effect on the kinetics, cGMP sensitivity, or maximal current: in the absence of genistein
How it was run: (§1)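 Dark-adapted (1 h) tiger salamanders were anaesthetised in ice-cold […] (1 g/liter, 20 min). Retinas were triturated under dim red light, and inside-out patches were excised from rod or cone outer segments. Pipettes were 3–5 MΩ (115 mM NaCl, 5 EGTA, 1 EDTA, 5 HEPES, pH 7.5). Held at −75 mV; currents normalised to 2 mM cGMP Imax. Closed channels were pre-exposed 1 min to test compound, then given 2 mM cGMP. Ki from modified Hill fit.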

[4] = system: native olfactory CNG channels; assay type: biochemical, tiger salamanders
How it was run: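 Olfactory epithelium from land-phase tiger salamanders was digested with papain for 18–22 min at 21°C, washed 10 min in ice-cold solution and triturated to single neurons. Excised patches used 10–20 MΩ pipettes. Held at −75 mV; currents normalised to 2 mM cGMP Imax; mean ± SEM.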

[5] = biological target: heteromeric RETα+β channels (Bos taurus, UniProt Q00194); assay type: biochemical, bovine
[6] = biological target: T1, heteromeric OLFα+β channels (Rattus norvegicus, UniProt Q00195+Q64359); assay type: biochemical; details: closed and fully activated channels
T1 sequence (Q00195 1-664): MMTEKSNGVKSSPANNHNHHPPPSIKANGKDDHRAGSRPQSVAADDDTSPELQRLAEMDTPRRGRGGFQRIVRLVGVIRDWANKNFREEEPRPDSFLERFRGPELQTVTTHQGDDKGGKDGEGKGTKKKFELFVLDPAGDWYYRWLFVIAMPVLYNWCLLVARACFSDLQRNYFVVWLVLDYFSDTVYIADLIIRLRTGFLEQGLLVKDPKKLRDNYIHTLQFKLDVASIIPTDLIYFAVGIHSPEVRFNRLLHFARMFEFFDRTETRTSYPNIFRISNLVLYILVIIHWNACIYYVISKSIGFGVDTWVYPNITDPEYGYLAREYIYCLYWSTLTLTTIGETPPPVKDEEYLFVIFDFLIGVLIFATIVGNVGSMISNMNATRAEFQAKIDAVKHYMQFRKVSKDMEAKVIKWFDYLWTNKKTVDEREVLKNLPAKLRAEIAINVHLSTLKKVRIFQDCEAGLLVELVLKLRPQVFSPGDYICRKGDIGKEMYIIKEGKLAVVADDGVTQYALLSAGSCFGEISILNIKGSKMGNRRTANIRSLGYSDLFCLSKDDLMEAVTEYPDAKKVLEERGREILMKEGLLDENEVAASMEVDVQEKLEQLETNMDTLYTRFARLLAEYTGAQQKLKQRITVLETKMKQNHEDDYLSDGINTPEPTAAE
T1 sequence (Q64359 1-575): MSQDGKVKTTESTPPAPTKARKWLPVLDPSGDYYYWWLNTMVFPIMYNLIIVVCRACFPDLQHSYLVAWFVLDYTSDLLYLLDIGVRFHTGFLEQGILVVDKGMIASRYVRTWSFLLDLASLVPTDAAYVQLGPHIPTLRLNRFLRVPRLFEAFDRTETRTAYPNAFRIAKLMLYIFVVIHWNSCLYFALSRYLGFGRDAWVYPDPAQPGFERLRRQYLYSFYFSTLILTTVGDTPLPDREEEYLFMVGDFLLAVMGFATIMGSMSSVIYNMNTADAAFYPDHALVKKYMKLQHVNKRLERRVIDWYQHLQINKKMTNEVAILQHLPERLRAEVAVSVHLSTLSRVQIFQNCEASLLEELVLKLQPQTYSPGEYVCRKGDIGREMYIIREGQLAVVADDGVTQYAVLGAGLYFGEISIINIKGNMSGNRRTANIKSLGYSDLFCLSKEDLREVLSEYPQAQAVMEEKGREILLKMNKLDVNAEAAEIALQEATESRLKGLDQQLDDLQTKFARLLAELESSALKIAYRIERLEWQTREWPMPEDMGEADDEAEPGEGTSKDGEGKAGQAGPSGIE

[7] = biological target: T2, homomeric OLFα channels (rat olfactory CNG channels) (Rattus norvegicus, UniProt Q00195); assay type: biochemical; details: concentrations up to 500 μM
T2 sequence (Q00195 1-664): T1 sequence (Q00195 1-664)

[8] = biological target: T3, homomeric RETα channels (α subunits of the bovine rod photoreceptor CNG channel) (Bos taurus, UniProt Q00194); assay type: biochemical
T3 sequence (Q00194 1-690): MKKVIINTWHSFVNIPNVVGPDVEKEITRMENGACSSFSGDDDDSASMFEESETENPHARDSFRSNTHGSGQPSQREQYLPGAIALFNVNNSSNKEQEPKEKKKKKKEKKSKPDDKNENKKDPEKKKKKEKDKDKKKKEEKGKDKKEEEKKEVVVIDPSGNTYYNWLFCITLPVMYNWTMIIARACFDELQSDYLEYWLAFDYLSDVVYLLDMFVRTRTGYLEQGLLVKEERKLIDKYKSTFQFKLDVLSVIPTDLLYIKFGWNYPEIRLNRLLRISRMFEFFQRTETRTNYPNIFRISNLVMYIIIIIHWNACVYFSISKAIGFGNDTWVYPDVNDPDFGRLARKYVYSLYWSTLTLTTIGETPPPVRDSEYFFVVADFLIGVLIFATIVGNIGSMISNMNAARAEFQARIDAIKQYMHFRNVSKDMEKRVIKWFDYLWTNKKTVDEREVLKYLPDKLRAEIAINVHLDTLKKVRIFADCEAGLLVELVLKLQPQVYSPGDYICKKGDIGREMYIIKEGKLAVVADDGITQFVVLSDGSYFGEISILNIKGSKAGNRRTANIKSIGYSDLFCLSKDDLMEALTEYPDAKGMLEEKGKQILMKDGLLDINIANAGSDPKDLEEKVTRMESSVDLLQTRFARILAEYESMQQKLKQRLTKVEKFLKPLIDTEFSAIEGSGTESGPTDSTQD
How it was run: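 Bovine rod CNG α-subunit cRNA was injected into Xenopus oocytes (50 nl at 1 ng/nl). After 2–7 d, vitelline membrane was removed. Inside-out patches were recorded at 21–24°C with 2–3 MΩ pipettes in standard patch solution (115 mM NaCl, 5 EGTA, 1 EDTA, 5 HEPES, pH 7.5), held at −75 mV. Perfusion switched in 50 ms. Test compound (DMSO stock) was applied before or after 2 mM cGMP. Ki and Hill coefficient from modified Hill fit.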

[9] = system: native cone CNG channels; test: Inside-out patch recording of native cone CNG channels from cone outer segments; assay type: biochemical, tiger salamanders (Ambystoma tigrinum)
How it was run: as §1

[10] = closed channels, saturating genistein (500 μM)
[11] = fully activated, saturating cGMP (2 mM)

heteromeric RETα+β channels (Bos taurus, UniProt Q00194), sequence (Q28181 whole entry partner, one chain of several): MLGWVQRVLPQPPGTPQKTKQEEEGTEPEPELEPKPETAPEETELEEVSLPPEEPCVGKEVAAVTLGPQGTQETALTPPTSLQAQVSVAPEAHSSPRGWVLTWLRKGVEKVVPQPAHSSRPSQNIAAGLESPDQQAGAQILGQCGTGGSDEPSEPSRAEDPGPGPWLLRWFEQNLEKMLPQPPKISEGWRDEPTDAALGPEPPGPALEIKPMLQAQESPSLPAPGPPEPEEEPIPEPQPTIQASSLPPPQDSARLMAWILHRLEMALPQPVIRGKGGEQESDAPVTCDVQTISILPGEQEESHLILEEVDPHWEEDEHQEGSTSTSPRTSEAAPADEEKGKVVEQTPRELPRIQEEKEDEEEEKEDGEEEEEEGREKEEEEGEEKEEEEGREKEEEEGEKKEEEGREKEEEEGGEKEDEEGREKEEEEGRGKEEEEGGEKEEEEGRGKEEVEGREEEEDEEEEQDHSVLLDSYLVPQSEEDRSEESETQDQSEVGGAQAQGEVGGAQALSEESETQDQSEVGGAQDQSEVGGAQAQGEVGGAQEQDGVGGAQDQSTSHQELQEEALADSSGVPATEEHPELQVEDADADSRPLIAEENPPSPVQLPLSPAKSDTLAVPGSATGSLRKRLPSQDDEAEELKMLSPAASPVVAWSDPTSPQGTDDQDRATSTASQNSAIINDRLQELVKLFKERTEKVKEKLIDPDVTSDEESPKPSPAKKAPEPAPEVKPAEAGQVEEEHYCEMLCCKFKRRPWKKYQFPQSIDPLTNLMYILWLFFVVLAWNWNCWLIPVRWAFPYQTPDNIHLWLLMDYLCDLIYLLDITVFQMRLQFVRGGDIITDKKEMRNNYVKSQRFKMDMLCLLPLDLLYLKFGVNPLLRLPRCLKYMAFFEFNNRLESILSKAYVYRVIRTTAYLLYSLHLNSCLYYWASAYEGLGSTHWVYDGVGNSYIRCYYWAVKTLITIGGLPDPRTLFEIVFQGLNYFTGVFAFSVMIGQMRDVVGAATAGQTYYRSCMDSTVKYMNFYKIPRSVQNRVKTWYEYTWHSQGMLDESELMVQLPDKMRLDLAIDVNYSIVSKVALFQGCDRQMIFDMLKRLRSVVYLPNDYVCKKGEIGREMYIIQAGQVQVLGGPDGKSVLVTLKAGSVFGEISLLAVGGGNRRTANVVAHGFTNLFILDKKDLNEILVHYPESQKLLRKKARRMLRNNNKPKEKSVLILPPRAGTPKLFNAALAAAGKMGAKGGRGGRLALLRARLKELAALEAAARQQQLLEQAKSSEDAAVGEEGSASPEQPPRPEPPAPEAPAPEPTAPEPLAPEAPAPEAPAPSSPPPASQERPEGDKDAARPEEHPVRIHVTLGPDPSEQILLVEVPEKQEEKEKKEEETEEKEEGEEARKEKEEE
hybrid OLFα+RETβ channels, sequence (Q28181 whole entry, one chain of several): as the sequence (Q28181 whole entry partner, one chain of several) above

block of channels by L-cis diltiazem ([1]; OLFα to RETβ mRNA ratio 1:1.5): 36.8 ± 2.9%
block of channels by L-cis diltiazem ([1]; OLFα to RETβ mRNA ratio 1:3): 32.8 ± 1.4%
SMILES: COc1ccc([C@H]2Sc3ccccc3N(CCN(C)C)C(=O)[C@H]2OC(C)=O)cc1 (relative stereo) [L-cis diltiazem]
inhibition of channels by L-cis diltiazem ([2]; RETα to RETβ mRNA ratio 1:5): 50%
inhibition of channels by L-cis diltiazem ([2]; RETα to RETβ mRNA ratio 1:8): 78%
inhibition of channels by L-cis diltiazem ([2]; RETα to RETβ mRNA ratio 1:10): 80%

SMILES: Nc1ncnc2c1ncn2[C@@H]1O[C@H](COP(=O)(O)OP(=O)(O)NP(=O)(O)O)[C@@H](O)[C@H]1O [AMP-PNP, adenylylimidodiphosphate]
effect on the kinetics, cGMP sensitivity, or maximal current [3]: no effect

SMILES: O=CN/C=C/c1cc(O)ccc1O [erbstatin]
effect on the kinetics, cGMP sensitivity, or maximal current [3]: no effect

effect of genistein on hybrid channels ([1]; closed and fully activated states): no effect
maximal inhibition of closed channels by saturating genistein [4, 10]: 28 ± 4%
inhibition of fully activated channels by genistein [4, 11]: 11 ± 4%
Hill coefficient of genistein inhibition ([5]; closed channels): ~2 and ~1
Hill coefficient of genistein inhibition ([5]; open, fully activated channels): ~1
time constant of genistein inhibition ([5]; open, fully activated channels): ~1 s
genistein inhibition of closed channels ([7]; closed channels): fails to inhibit
genistein inhibition of fully activated channels ([7]; fully activated channels): fails to inhibit
Hill coefficient of genistein inhibition ([8]; closed channels): ~2
inhibition of fully activated channels by genistein [8, 11]: 67 ± 4%
Hill coefficient of genistein inhibition ([8]; open, fully activated channels): ~1
time constant of genistein inhibition ([8]; open, fully activated channels): 9 s
Ki ([8]; read-out: apparent K i for genistein, closed channels): 4 µM
SMILES: O=c1c(-c2ccc(O)cc2)coc2cc(O)cc(O)c12 [genistein]
genistein inhibition compared with native olfactory channels [6]: inhibited to an even greater extent than were native olfactory channels
τ of slowly activating CNG current component after genistein pretreatment ([3]; closed channels pre-exposed to 100 μM genistein for 1 min, then 2 mM cGMP): 8.5 s
maximal inhibition of closed channels by saturating genistein [3, 10]: 61 ± 8%
inhibition of fully activated channels by genistein [3, 11]: 31 ± 4%
time constant of genistein inhibition ([3]; open, fully activated channels): 1.2 s
maximal inhibition of closed channels by saturating genistein [9, 10]: 50 ± 3%
inhibition of fully activated channels by genistein [9, 11]: 37 ± 3%
